# Measured values: ChEMBL document CHEMBL2331279, “Rational design and synthesis of 4-substituted 2-pyridin-2-ylamides with inhibitory effects on SH2 domain-containing inositol 5'-phosphatase 2 (SHIP2)” (Eur J Med Chem, 2013)
# Active and inactive are the calls of the source. No cut-off for these calls is given here.
# Tests used:
# [1] = target: T1, Phosphatidylinositol 3,4,5-trisphosphate 5-phosphatase 2 (Mus musculus) (UniProt Q6P549); test: Inhibition of SHIP2 in mouse 3T3L1 cells assessed as reduction of TNF-alpha induced decrease in insulin-stimulated Akt phosphorylation at Thr308 at 10 uM treated for 15 mins after TNF alpha challenge for 16 hrs and prior to insulin stimulation measured after 2 hrs by Western blot analysis; type: cell-based; details: 3T3-L1
# T1 sequence (whole entry): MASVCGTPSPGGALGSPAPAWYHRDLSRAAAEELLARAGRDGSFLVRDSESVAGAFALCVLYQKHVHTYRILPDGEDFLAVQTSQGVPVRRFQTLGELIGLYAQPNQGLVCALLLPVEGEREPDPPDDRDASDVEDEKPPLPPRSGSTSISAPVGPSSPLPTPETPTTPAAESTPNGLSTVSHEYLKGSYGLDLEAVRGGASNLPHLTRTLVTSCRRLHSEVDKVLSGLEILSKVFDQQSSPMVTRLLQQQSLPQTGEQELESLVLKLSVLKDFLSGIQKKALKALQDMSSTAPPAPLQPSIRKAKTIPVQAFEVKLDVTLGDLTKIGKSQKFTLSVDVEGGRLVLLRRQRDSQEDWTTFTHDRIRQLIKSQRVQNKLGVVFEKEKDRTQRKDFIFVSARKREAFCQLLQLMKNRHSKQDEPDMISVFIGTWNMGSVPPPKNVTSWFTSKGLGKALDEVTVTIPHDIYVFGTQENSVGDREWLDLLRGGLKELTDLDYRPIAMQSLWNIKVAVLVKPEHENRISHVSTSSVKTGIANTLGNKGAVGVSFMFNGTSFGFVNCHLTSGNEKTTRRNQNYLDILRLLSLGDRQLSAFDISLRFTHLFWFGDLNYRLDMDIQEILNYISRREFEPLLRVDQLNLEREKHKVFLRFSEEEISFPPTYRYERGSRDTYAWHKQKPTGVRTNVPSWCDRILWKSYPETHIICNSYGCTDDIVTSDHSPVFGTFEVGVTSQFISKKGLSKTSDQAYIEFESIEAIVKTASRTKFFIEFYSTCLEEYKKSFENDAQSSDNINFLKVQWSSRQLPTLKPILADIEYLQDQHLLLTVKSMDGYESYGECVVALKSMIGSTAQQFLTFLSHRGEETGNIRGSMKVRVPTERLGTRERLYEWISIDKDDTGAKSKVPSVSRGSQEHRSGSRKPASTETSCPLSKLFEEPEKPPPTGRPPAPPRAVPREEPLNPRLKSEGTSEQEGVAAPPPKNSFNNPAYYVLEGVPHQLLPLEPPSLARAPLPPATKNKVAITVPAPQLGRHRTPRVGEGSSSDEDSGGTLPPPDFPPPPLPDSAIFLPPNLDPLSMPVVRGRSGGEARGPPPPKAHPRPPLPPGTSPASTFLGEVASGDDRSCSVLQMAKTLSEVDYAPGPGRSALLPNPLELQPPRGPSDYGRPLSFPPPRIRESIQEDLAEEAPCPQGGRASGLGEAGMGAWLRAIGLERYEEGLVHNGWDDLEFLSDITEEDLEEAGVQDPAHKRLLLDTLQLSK
# In short: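 3T3-L1 fibroblasts differentiated into adipocytes, then serum-starved 16 h with TNFα 20 ng/mL. Treated with compound 10 µM or 0.1% DMSO for 15 min, then stimulated with 17 nM insulin at 37 °C for 2 h. Cells lysed on ice at pH 7.5 and Thr308 phospho-Akt measured by western blot. Results given as fold change versus TNFα+insulin control. Mean ± SE.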
# [2] = target: T2, Phosphatidylinositol 3,4,5-trisphosphate 5-phosphatase 2 (Homo sapiens, UniProt O15357); test: Inhibition of SHIP2 (unknown origin)
# T2 sequence (O15357 whole entry): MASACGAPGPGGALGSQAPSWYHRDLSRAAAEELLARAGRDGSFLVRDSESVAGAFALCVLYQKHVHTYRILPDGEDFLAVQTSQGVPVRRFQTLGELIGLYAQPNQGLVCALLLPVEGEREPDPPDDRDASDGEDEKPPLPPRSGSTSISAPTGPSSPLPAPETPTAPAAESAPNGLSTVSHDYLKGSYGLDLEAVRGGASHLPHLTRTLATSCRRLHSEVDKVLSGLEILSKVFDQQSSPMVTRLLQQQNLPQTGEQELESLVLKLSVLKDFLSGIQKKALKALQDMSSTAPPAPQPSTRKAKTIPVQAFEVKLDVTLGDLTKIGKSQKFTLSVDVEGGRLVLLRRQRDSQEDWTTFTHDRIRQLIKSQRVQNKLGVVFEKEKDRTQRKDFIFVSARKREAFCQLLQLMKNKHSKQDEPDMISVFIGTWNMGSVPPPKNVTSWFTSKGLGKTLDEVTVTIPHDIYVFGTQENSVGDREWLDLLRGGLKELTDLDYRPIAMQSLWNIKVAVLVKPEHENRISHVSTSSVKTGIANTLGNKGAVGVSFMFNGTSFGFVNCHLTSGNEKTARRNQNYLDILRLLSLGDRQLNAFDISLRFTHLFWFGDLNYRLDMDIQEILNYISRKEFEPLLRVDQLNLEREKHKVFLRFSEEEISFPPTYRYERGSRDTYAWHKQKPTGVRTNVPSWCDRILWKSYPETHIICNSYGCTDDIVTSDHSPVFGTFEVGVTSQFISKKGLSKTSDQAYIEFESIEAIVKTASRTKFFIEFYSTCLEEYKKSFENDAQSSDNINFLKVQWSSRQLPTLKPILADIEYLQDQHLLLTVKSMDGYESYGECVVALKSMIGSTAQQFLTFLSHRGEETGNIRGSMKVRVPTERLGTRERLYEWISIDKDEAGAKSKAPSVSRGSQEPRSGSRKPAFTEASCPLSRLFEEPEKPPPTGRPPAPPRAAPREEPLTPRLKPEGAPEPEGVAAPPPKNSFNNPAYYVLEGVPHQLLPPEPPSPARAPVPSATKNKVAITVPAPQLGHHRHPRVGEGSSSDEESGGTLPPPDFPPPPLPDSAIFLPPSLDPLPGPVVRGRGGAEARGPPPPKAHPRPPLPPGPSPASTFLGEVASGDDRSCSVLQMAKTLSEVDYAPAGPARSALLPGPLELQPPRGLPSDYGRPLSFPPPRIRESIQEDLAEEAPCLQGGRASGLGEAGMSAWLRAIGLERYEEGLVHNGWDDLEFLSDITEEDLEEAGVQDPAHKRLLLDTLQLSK
Compound,inhibition [1],IC50 [2] [nM]
O=C(Cc1ccc(F)cc1)Nc1cc(OCc2ccc(F)cc2)ccn1,Active,
CC(C)N(CCNc1ccc(-c2cc(-c3ccc(F)cc3)n(-c3ccc(Cl)c(Cl)c3)n2)cn1)C(C)C,,1100
O=C(CCc1ccccc1)Nc1cc(OCc2ccc(Cl)cc2)ccn1,Active,
O=C(CCc1ccccc1)Nc1cc(COCc2ccc(F)cc2)ccn1,Active,
O=C(Cc1ccccc1)Nc1cc(OCc2ccc(F)cc2)ccn1,Active,
O=C(CCc1ccccc1)Nc1cc(COCc2ccc(Cl)cc2)ccn1,Active,
O=C(Cc1cc(F)cc(F)c1)Nc1cc(COCc2ccc(F)cc2)ccn1,Active,
O=C(CCc1ccccc1)Nc1cc(COCc2ccccc2)ccn1,Active,
O=C(Cc1ccccc1C(F)(F)F)Nc1cc(OCc2ccc(Cl)cc2)ccn1,Active,
O=C(Cc1c(F)cccc1F)Nc1cc(COCc2ccc(F)cc2)ccn1,Active,
O=C(Cc1c(F)cccc1F)Nc1cc(OCc2ccc(F)cc2)ccn1,Active,
O=C(Cc1ccccc1)Nc1cc(COCc2ccc(Cl)cc2)ccn1,Active,
